Consider seven compounds from PubChem BioAssay.

Activity calls are given as the source filed them.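 Rule for the calls, unless noted: active = inhibition at or above 50% relative to wild type and mutant plate controls; inactive = inhibition below 50%.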

The nature of assay [1]: inhibitors of TNFa-induced NFkB p65 translocation, primary screen, imaging, HUVEC, MLSMR starter and 10KST1 sets (AID 438;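 active = inhibition above 20% together with a positive visual image hit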;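 note: compound added about 3h40 before a 20 min TNFalpha stimulation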;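 for inhibition: signal is the nuclear over cytoplasmic p65 intensity ratio per well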). The note with it: HUVEC TNFa-induced p65 nuclear translocation; cell count: measured here: nuclei count (cytotoxicity indicator), at 2.08 µM; inhibition: at 2 µM, stronger effect = higher value, 0% TNFa-plus-vehicle, 100% no-TNFa wells.
Assay [2] is described as follows: endothelial E-selectin expression blockers – imaging, HUVEC, immunofluorescence, MLSMR starter and 10KST1 sets, primary screen (AID 487;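 active = visually confirmed hit in the image check and inhibition above 20%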;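 for inhibition: signal is fraction of cell area covered by stained E-selectin grains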;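 for nuclei count: 100% = median nuclei count of all wells on the same plate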). The note with it: HUVEC TNFalpha-induced E-selectin immunofluorescence imaging, at 2 µM; inhibition: stronger effect = higher value; nuclei count: measured here: cell number, toxicity.
Assay [3] in a line: Primary imaging screen for DUSP6 inhibitors that restore phospho-Erk in transfected HeLa cells, chemical complementation (AID 609;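 active = compounds giving at least 50% inhibition in the cell-based MKP-3 phosphatase rescue imaging test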;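 for inhibition: phospho-Erk level distribution per well compared with pooled transfected vehicle control wells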). Particulars: HeLa MKP-3 transfected, phospho-Erk imaging KS statistic, at 10 µM, cells stimulated with TPA for 15 min.
Assay [4] deals with Dual specificity protein phosphatase 6 (Homo sapiens) (UniProt Q16828). The assay is described as above. The note with it: HeLa MKP-3 transfected, phospho-Erk imaging KS statistic; at 10 µM; stronger effect = higher value; cells stimulated with TPA for 15 min.
Dual specificity protein phosphatase 6 (Homo sapiens), sequence (Q16828 whole entry, looked up): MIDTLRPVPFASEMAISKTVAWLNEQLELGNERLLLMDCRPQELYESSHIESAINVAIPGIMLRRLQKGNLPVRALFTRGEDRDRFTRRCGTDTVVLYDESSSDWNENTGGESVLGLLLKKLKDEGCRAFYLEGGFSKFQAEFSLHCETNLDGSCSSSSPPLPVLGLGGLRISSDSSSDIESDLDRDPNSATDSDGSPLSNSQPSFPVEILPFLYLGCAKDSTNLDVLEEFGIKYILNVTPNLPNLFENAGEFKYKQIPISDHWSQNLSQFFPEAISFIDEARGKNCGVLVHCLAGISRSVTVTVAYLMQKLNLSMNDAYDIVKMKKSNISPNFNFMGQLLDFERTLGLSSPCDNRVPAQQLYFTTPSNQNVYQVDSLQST
The target of assay [5] is Voltage-gated potassium channel subunit beta-2 (Rattus norvegicus) (UniProt P62483). Put plainly: inhibitors of rat Kvbeta2 reductase activity – biochemical, NADPH fluorescence, primary screen (AID 622;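 active = fluorescence slope higher than the sample average by over 3 SD, cut at about -0.22 in these data, passing the limit was not always enough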;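 note: slope of raw intensity against log time taken from 70 to 1610 s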). Particulars: recombinant KvBeta, 4-cyanobenzaldehyde reduction, at 10 µM, stronger effect = higher value.
Voltage-gated potassium channel subunit beta-2 (Rattus norvegicus), sequence (P62483 whole entry, looked up): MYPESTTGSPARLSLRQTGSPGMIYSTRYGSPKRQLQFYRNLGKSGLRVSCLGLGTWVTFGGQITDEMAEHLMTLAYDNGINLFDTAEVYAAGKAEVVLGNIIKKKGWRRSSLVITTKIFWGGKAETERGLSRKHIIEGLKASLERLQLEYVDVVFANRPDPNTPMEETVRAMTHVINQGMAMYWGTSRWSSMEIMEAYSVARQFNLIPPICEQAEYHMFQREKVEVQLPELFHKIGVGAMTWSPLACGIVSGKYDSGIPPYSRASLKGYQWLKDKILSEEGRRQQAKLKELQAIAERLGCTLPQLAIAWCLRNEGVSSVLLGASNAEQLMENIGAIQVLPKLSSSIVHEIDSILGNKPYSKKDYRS
Assay [6] shares this target. The experiment in a line: enhancers of rat Kvbeta2 NADPH turnover – biochemical, NADPH fluorescence, primary screen (AID 623;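 active = NADPH fluorescence slope more negative than the mean of all samples by about 3 SD, 99.7% confidence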;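 note: fluorescence intensity change per second fitted from 20 to 320 s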). The note with it: Recombinant KvBeta, NADPH fluorescence decrease slope, 10 min; at 10 µM; stronger effect = lower value.
The target of assay [7] is Muscarinic acetylcholine receptor M4 (Homo sapiens) (UniProt P08173). The experiment in a line: M4-linked GIRK flux change, two-sided – cell-based, HEK293 M4/GIRK, thallium flux, BTC-AM, M4 allosteric agonist project, primary screen (AID 625;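 active = fluorescence slope after compound addition differing from the mean of all tested samples at 99.7% confidence, mostly higher but some lower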;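 note: thallium influx through GIRK channels coupled to M4 in HEK293 cells with BTC-AM dye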). The note with it: at 10 µM, actives lie on both sides. In outline:
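Assay system: HEK293 cells with M4 receptor and GIRK channels / Controls: carbachol and DMSO controls / Schedule: 1 h dye loading, 2 min kinetic read / Technique: kinetic fluorescence with BTC-AM dye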

Assay [8] in a line: inhibitors of larval lipid processing in zebrafish, primary screen, whole organism, PED6 fluorescence, gall bladder and intestine (AID 686;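 active = a full or partial loss of lipid-probe fluorescence in the fish gall bladder, intestine or both, judged by eye; inactive = no fluorescence loss, or compound toxic to the fish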;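 note: larvae 5 to 7 days old with five fish per well; signal comes from phospholipase A2 cleavage of quenched PED6 carried via bile; overnight exposure to compound and PED6 before scoring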). The note with it: Zebrafish larvae PED6 lipid processing, fluorescence scoring; screened at 20 µM (by protocol). A digest of the protocol:
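Doses: 20 µM single dose. Test system: live zebrafish larvae aged 5-7 days, whole organism. Quantity: five larvae per well. Measured by: By-eye fluorescence microscopy. Reagent: ingested quenched lipid PED6 at 100 nM. Read-out: visual per-well fluorescence inhibition score. Times: overnight exposure of larvae to compound plus PED6.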

Assay [9] is described as follows: loss of swimming-algae plug formation – whole organism, Chlamydomonas reinhardtii, WT vs cilia-less mutant, absorbance, 96-well, primary screen (AID 463189).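 Note: 0% = wild type cc124 cells in DMSO and 100% = ciliumless bld1 mutant cells.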 The note with it: Chlamydomonas reinhardtii gravitaxis, OD600 absorbance, 2 days; at 10 µM; stronger effect = higher value.
Setting [10] is: measured here: cell density z-score.
[11] abbreviates: measured here: nuclear c-Myc green intensity z-score.
The mark [12] stands for this setting: measured here: nuclear pErk red intensity z-score, stronger effect = higher value.

Muscarinic acetylcholine receptor M4 (Homo sapiens), sequence (P08173 whole entry, looked up): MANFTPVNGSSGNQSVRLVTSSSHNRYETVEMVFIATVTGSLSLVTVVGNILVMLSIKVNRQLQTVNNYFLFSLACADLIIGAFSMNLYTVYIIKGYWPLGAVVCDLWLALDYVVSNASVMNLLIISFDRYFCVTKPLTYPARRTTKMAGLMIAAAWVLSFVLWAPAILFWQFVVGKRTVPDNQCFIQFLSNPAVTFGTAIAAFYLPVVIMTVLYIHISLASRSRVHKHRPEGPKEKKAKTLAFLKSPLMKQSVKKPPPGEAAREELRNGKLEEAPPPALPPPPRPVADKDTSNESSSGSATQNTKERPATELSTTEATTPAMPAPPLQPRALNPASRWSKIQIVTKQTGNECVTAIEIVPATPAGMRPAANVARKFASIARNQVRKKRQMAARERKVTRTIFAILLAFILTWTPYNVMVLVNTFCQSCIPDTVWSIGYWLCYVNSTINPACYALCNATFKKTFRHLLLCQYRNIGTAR

As a reminder, the inhibition is the relative decrease from the control value, in per cent. With `C=C(C)CSc1nc(N)c2c3c(sc2n1)CCC3`, the cell count in [1] was determined as 394. Moreover, the inhibition in assay [1] was -3.4% (inactive); in [2], 2.9% (inactive); in assay [4] it was 5.42% (inactive); in assay [9], -7.33% (inactive). In assay [2], this compound showed a nuclei count of 149%. The z-score in [3] (setting [10]) was -1.07; in assay [3] (setting [11]) it was 1.64; in assay [3] (setting [12]), -0.412. Besides, the fluorescence slope in assay [5] was -0.451 (inactive); in [7], 0.00788 (inactive). In assay [6], the NADPH fluorescence slope is -0.000115 (inactive). In addition, the call in assay [8] was inactive.
With `Cc1cc(=O)oc(C)c1C(=O)NCC(C)C`, the cell count in [1] worked out at 455. Besides, the inhibition is -2.1% (inactive) in assay [1], -11.5% (inactive) in assay [2], 23.8% (inactive) in assay [4] and -17.5% (inactive) in assay [9]. The nuclei count in assay [2] amounted to 98.2%. Further, the z-score is -0.875 in assay [3] (setting [10]), 2.27 in [3] (setting [11]) and -0.541 in assay [3] (setting [12]). Also, the fluorescence slope in assay [5] is -0.432 (inactive); in assay [7], 0.00519 (inactive). Moreover, the NADPH fluorescence slope in [6] is -5.9e-06 (inactive). Further, the call in assay [8] was inactive.
Consider `Cc1cc(=O)oc(C)c1C(=O)NCCc1ccccc1`, for which, in [1], the cell count was 661. The inhibition in [1] was 9.3% (inactive); in assay [2] it was -1% (inactive); in assay [4] it was 5.35% (inactive); in assay [9], -7.3% (inactive). Besides, in assay [2], the nuclei count came to 109%. Besides, the results for the z-score in assay [3] (setting [10]), in assay [3] (setting [11]) and in [3] (setting [12]) were -0.903, 1.05 and 0.63, respectively. The fluorescence slope is -0.433 (inactive) in assay [5] and 0.00484 (inactive) in [7]. In addition, the NADPH fluorescence slope in [6] is -4.2e-05 (inactive). In addition, the call in [8] was inactive.
In the case of `COC(=O)C(C)Sc1nc2c(c(=O)n(C)c(=O)n2C)n1CCC(C)C` (stereo unspecified), in [1], the cell count stood at 630. Besides, the inhibition in assay [1] was 0.3% (inactive); in [2], -5.5% (inactive); in assay [4], 3.42% (inactive); in assay [9] it was 4.36% (inactive). The compound further returned a nuclei count in assay [2] of 179%. Also, the z-score is 0.304 in assay [3] (setting [10]), -0.191 in [3] (setting [11]) and -1.37 in assay [3] (setting [12]). Also, the figures for the fluorescence slope in assay [5] and in [7] were -0.42 (inactive) and 0.00499 (inactive), respectively. In addition, in [6], the NADPH fluorescence slope is -1.8e-05 (inactive). In addition, the outcome in assay [8] was inactive.
As to `CCOC(=O)C1CCN(c2ncnc3c2cnn3-c2ccc(Cl)cc2)CC1`, the cell count in assay [1] came to 621. Besides, the inhibition in assay [1] is -13.7% (inactive); in assay [2] it was -82.8% (inactive); in [4], 27.4% (inactive); in assay [9], -0.354% (inactive). The same compound came in with a nuclei count in assay [2] of 158%. For the same compound, the z-score in assay [3] (setting [10]) was 1.18; in assay [3] (setting [11]), -0.0217; in [3] (setting [12]) it was -0.611. Also, the values for the fluorescence slope in assay [5] and in [7] were -0.442 (inactive) and 0.00741 (inactive), respectively. The NADPH fluorescence slope in assay [6] was -1.8e-05 (inactive). In addition, the result in [8] was inactive.
As for `N#Cc1nc(COc2ccc(Br)cc2)oc1N1CCN(Cc2ccccc2)CC1`, the cell count in assay [1] was found to be 444. Moreover, the inhibition is 2% (inactive) in assay [1], -74.5% (inactive) in assay [2], 12.7% (inactive) in assay [4] and 12.9% (inactive) in assay [9]. This compound came in with a nuclei count in assay [2] of 138%. Further, the z-score in assay [3] (setting [10]) was 0.98; in assay [3] (setting [11]), 0.14; in assay [3] (setting [12]), -0.518. The fluorescence slope in [5] is -0.444 (inactive); in [7], 0.00951 (inactive). In assay [6], the NADPH fluorescence slope was -2.9e-05 (inactive). Also, the result in assay [8] was inactive.
In the case of `C=CCn1c(N)c(C(=O)Nc2ccccc2)c2nc3ccccc3nc21`, the cell count in assay [1] was determined as 628. Further, the inhibition in [1] was 9.1% (inactive); in [2], -27.4% (inactive); in [4], 9.07% (inactive); in assay [9] it was 59.2% (active). In [2], this compound had a nuclei count of 121%. In addition, the z-score is 1.06 in assay [3] (setting [10]), -1.1 in [3] (setting [11]) and -0.334 in assay [3] (setting [12]). For the same compound, the values for the fluorescence slope in assay [5] and in assay [7] were -0.398 (inactive) and 0.00512 (inactive), respectively. The NADPH fluorescence slope in [6] was -1.8e-05 (inactive). Besides, the outcome in assay [8] is “active; no signal in intestine only”.
